Reference: ChEMBL document CHEMBL4251575, “Design, synthesis, and biological evaluation of 1,3-diarylisoquinolines as novel topoisomerase I catalytic inhibitors” (Eur J Med Chem, 2018)
pIC50: −log10 of the molar value. The source made the active and inactive calls. No cut-off for these calls is given here.

Assays:
[1] = target: T1, DNA topoisomerase 1 (Homo sapiens) (UniProt P11387); assay: Poison activity at human topoisomerase 1 assessed as induction of relaxation of pHOT1 DNA substrate at 100 to 1000 uM incubated for 30 mins by ethidium bromide dye-based agarose gel electrophoresis analysis
T1 sequence (whole entry): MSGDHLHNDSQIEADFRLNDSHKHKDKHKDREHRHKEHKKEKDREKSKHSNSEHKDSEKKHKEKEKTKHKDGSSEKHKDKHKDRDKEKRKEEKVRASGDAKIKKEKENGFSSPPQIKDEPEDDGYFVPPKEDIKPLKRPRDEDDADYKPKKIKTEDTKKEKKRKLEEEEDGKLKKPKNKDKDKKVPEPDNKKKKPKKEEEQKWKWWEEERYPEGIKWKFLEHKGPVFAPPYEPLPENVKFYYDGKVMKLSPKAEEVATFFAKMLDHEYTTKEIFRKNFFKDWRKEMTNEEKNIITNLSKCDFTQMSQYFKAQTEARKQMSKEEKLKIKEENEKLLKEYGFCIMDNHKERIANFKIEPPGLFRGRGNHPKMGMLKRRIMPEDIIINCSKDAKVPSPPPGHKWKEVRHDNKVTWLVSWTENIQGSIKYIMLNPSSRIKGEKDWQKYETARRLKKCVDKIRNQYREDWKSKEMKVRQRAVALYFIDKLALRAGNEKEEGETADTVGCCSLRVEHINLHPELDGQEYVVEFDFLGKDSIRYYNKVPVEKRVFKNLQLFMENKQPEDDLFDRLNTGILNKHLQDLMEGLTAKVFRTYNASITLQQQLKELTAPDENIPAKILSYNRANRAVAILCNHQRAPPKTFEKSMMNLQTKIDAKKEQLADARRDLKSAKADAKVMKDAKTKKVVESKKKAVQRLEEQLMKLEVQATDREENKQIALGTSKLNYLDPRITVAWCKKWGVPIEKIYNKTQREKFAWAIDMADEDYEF
How it was run: (§1)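 pHOT1 (100 ng) relaxed first with topo I (3 units) in 10 mM Tris-HCl pH 7.5, 1 mM EDTA, 30 min at 37 °C. Compound then added for a further 30 min at 37 °C; amsacrine positive control at 100–1000 μM. Stopped with 1% SDS and run on 1% agarose at 15 V/cm for 12–15 h. EtBr-stained and imaged.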

[2] = test system: HCT-15; assay: Cytotoxicity against human HCT15 cells after 72 hrs by cell counting kit-8 analysis; assay type: functional, cell-based; conditions: HCT-15, 72 h
How it was run: (§2)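 Cells seeded at 2×10^5 or 1×10^5 per well, grown overnight in medium with 10% FBS at 37 °C, 5% CO₂, then FBS-starved 4 h. Graded compound concentrations given for 72 h. CCK-8 then added for 4 h and absorbance read at 450 nm. IC50 from a four-parameter logistic fit; mean ± S.D. of three experiments, each in triplicate.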

[3] = test system: T47D; assay: Cytotoxicity against human T47D cells after 72 hrs by cell counting kit-8 analysis; assay type: functional, cell-based; how it was run: as §2
[4] = target: T1, DNA topoisomerase 1 (Homo sapiens); assay: Inhibition of human recombinant DNA topoisomerase 1-mediated DNA relaxation at 100 uM incubated for 30 mins using pBR322 DNA substrate by ethidium bromide dye-based agarose gel electrophoresis relative to control camptothecin
How it was run: (§3)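 pBR322 (100 ng) with recombinant human topo I (0.4 units) in 10 mM Tris-HCl pH 7.9, 150 mM NaCl, 0.1% BSA, 1 mM spermidine, 5% glycerol, 30 min at 37 °C. Stopped with sarcosyl/glycerol/dye and run on 1% agarose/TAE at 15 V for 7 h. EtBr-stained; supercoiled DNA quantified as % inhibition. Relative values are the ratio to the camptothecin control.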

[5] = target: T1, DNA topoisomerase 1 (Homo sapiens); assay: Inhibition of human recombinant DNA topoisomerase 1-mediated DNA relaxation at 20 uM incubated for 30 mins using pBR322 DNA substrate by ethidium bromide dye-based agarose gel electrophoresis; how it was run: as §3
[6] = target: DNA topoisomerase 2-alpha (Homo sapiens) (UniProt P11388); assay: Inhibition of human DNA topoisomerase 2 alpha-mediated DNA relaxation at 100 uM incubated for 30 mins using pBR322 DNA substrate by ethidium bromide dye-based agarose gel electrophoresis relative to control etoposide
DNA topoisomerase 2-alpha (Homo sapiens), sequence (P11388 whole entry): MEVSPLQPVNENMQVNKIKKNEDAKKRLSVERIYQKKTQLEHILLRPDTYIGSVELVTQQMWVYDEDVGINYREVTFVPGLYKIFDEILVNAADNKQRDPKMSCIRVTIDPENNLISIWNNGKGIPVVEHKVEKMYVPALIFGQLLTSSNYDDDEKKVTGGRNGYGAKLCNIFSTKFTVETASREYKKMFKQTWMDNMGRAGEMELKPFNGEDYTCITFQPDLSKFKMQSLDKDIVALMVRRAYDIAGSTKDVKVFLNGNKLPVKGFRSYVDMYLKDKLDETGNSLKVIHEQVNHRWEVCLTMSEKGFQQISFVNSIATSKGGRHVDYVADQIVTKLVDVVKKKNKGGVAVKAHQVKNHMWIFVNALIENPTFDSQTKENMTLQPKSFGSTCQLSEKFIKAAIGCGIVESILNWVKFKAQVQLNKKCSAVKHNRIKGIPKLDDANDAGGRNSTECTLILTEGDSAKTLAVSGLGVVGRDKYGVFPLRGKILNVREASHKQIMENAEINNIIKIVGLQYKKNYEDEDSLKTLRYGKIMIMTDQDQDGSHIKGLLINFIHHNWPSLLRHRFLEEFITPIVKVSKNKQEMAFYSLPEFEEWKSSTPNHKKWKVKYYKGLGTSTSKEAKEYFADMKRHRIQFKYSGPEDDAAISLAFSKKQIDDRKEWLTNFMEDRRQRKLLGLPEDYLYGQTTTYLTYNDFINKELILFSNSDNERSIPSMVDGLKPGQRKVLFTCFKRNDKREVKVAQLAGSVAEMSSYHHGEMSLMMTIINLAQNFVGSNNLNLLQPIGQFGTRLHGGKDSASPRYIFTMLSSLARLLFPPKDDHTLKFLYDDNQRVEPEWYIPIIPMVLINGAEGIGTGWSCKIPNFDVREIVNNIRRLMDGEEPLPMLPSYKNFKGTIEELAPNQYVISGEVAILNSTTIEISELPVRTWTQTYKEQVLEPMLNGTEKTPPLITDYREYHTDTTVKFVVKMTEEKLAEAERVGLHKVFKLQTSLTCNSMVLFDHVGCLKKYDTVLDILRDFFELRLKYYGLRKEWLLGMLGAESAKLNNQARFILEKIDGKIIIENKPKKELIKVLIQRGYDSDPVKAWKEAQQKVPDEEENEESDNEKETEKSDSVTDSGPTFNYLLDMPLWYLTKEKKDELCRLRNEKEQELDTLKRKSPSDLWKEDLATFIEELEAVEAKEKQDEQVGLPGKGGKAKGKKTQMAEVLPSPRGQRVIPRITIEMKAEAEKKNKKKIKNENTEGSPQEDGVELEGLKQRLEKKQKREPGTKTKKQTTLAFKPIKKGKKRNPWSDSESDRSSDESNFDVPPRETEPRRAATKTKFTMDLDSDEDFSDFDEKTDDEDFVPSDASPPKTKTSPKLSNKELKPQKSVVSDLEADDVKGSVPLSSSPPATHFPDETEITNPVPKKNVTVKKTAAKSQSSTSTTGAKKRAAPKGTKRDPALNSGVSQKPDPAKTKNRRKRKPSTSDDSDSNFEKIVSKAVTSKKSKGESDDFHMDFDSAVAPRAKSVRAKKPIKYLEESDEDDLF
How it was run: (§4)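 Stopped with EDTA and run on 1% agarose/TAE at 25 V for 4 h. EtBr-stained; supercoiled DNA quantified as % inhibition. Relative values are the ratio to the etoposide control.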

[7] = target: T1, DNA topoisomerase 1 (Homo sapiens); assay: Inhibition of human recombinant DNA topoisomerase 1-mediated DNA relaxation at 100 uM incubated for 30 mins using pBR322 DNA substrate by ethidium bromide dye-based agarose gel electrophoresis; how it was run: as §3
[8] = species on record: Sus scrofa; assay: Induction of porcine brain tubulin polymerization at 10 uM after 61 mins by spectroscopic analysis
How it was run: (§5)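 Porcine brain tubulin at 1.5 mg/mL final in cold PEM buffer (80 mM Na-PIPES pH 6.9, 1 mM MgCl₂, 30% glycerol, 1 mM EGTA) with 1 mM GTP. Compounds were dissolved in DMSO and diluted in PEM. They were pre-warmed 2 min at 37 °C before tubulin was added. DMSO vehicle and paclitaxel controls. A340 was read each minute for 61 min at 37 °C.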

[9] = target: T1, DNA topoisomerase 1 (Homo sapiens); assay: Inhibition of human recombinant DNA topoisomerase 1-mediated DNA relaxation at 20 uM incubated for 30 mins using pBR322 DNA substrate by ethidium bromide dye-based agarose gel electrophoresis relative to control camptothecin; how it was run: as §3
[10] = test system: MCF-10A; assay: Cytotoxicity against human MCF10A cells after 72 hrs by cell counting kit-8 analysis; assay type: cell-based; how it was run: as §2
[11] = target: DNA topoisomerase 2-alpha (Homo sapiens) (UniProt P11388); assay: Inhibition of human DNA topoisomerase 2 alpha-mediated DNA relaxation at 100 uM incubated for 30 mins using pBR322 DNA substrate by ethidium bromide dye-based agarose gel electrophoresis; how it was run: as §4
[12] = species on record: Sus scrofa; assay: Inhibition of porcine brain tubulin polymerization at 10 uM after 61 mins by spectroscopic analysis; how it was run: as §5
[13] = target: T1, DNA topoisomerase 1 (Homo sapiens); assay: Poison activity at topoisomerase 1 in human T47D cells assessed as induction of induction of DNA damage by measuring tail DNA levels at 5 uM after 24 hrs by SYBR Green staining-based comet assay; assay type: cell-based
How it was run: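 T47D cells seeded 1 x 10⁵ per well, treated 24 h, trypsinised, resuspended in ice-cold PBS, embedded in low-melting agarose on slides. Lysed 30 min at 4 °C in the dark, alkaline unwinding (pH > 13) 30 min at r.t., alkaline electrophoresis 20 min at 15 V, SYBR Green staining, fluorescence microscopy; % tail DNA versus untreated control.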

[14] = target: T1, DNA topoisomerase 1 (Homo sapiens); assay: Poison activity at topoisomerase 1 in human T47D cells assessed as induction of induction of DNA damage by measuring tail DNA levels at 10 uM after 24 hrs by SYBR Green staining-based comet assay; assay type: cell-based
How it was run: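 T47D cells seeded at 1×10^5 per well and treated 24 h, then trypsinized and suspended in ice-cold PBS. Embedded in low-melting agarose, lysed 30 min at 4 °C and alkaline-unwound (pH > 13) 30 min at r.t. Alkaline electrophoresis 20 min at 15 V, then SYBR Green stain and fluorescence microscopy. Read-out is % tail DNA versus untreated and CPT controls.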

[15] = target: T1, DNA topoisomerase 1 (Homo sapiens); assay: Inhibition of free DNA topoisomerase-1 in human T47D cells at 50 uM assessed as suppression of camptothecin-induced decrease in free topoisomerase-1 levels pre-treated before camptothecin addition and measured after 2 hrs by band depletion assay; assay type: cell-based
[16] = target: T1, DNA topoisomerase 1 (Homo sapiens); assay: Inhibition of DNA topoisomerase-1 in human T47D cells assessed as decrease in free topoisomerase-1 levels incubated for 2 hrs by band depletion assay; assay type: cell-based
How it was run: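 T47D cells seeded at 2×10^5 in 60-mm plates. On day 2 they were treated 2 h at 37 °C, harvested by trypsin and held in PBS containing the same compound concentration. Lysis in 62.5 mM Tris-HCl pH 6.8, 1 mM EDTA, 2% SDS with sonication, then centrifuged. 50 µg protein run on 8% SDS-PAGE; Western blot for free topo I with ECL detection.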

[17] = target: T1, DNA topoisomerase 1 (Homo sapiens); assay: Poison activity at human topoisomerase 1 assessed as induction of relaxation of pHOT1 DNA substrate at 1000 uM incubated for 30 mins by ethidium bromide dye-based agarose gel electrophoresis analysis; how it was run: as §1
[18] = target: T1, DNA topoisomerase 1 (Homo sapiens); assay: Poison activity at topoisomerase 1 (unknown origin) assessed as […] in enzyme mediated DNA cleavage complex formation by measuring increase in nicked DNA level at 500 uM using supercoiled pBR322 plasmid DNA as substrate after 20 mins by ethidium bromine dye-based agarose gel electrophoresis analysis
How it was run: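 Supercoiled pBR322 (100 ng) pre-reacted 10 min with topo I (3 units), then compound added for 20 min at 37 °C. Stopped with 0.5% sarcosyl and digested with proteinase K at 45 °C for 30 min, then heated 2 min at 70 °C. Run on 1.5% agarose/TAE containing 0.5 μg/mL EtBr; nicked DNA versus DMSO control, CPT as poison control.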

[19] = species on record: Sus scrofa; assay: Inhibition of porcine brain tubulin polymerization at 15 uM after 61 mins by spectroscopic analysis; how it was run: as §5
[20] = test system: DNA; assay: Binding affinity to […] (unknown origin) at 100 uM preincubated for 30 mins in presence of Hoechst 33342 followed by compound addition measured after 30 mins by fluorescence assay; assay type: nucleic-acid assay
How it was run: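 ctDNA (30 µM final) pre-mixed with Hoechst 33342 (1 µg/mL final) in 10 mM Tris (pH 7.2), 30 min at r.t. with shaking. Compound then added (0–100 μM series; DMSO 1% in all wells, DMSO-only control) and incubated 30 min at r.t. Fluorescence read at 361 nm excitation, emission spectrum 400–600 nm.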

Row | Compound | Activity [1] | pIC50 [2] | pIC50 [3] | Ratio [4] | inhibition [5] [%] | Ratio [6] | inhibition [7] [%] | Tubulin polymerization induction [8] | Ratio [9] | pIC50 [10] | inhibition [11] [%] | inhibition [12] | Activity [13] [%] | Activity [14] [%] | inhibition [15] | inhibition [16] | Activity [17] | Activity [18] | inhibition [19] | Activity [20]
1 | COc1cc(NS(C)(=O)=O)ccc1Nc1c2ccccc2nc2ccccc12 | Active |  |  |  |  |  |  |  |  |  |  |  |  |  |  |  |  |  |  | 
2 | COc1ccc(-c2cc3cc(C)ccc3c(-c3cccc(O)c3)n2)c(C)c1 |  | 5.76 | 6.25 | 1.13 | 70.4 | 0.2 | 73.4 | inactive | 2.46 | 5.30 | 12.3 | Active |  |  |  |  |  |  |  | 
3 | CC[C@@]1(O)C(=O)OCc2c1cc1n(c2=O)Cc2cc3ccccc3nc2-1 |  |  |  |  |  |  |  |  |  |  |  |  | 25 |  |  |  |  |  |  | 
4 | COc1ccc(-c2cc3cc(C)ccc3c(-c3cccc(N)c3)n2)c(C)c1 |  | 5.56 | 6.13 | 1.22 | 72.4 | 0.06 | 79.7 | inactive | 2.53 | 5.24 | 4.1 |  | 5.82 | 9.43 | Active | inactive | inactive | inactive | Active | inactive
